Test results reported in ChEMBL document CHEMBL3758180, “Synthesis of mixed MOR/KOR efficacy cyclic opioid peptide analogs with antinociceptive activity after systemic administration” (Eur J Med Chem, 2016).
Calls of active or inactive are those of the source. Positions of bridges follow the written chain, without caps; N, C: chain ends. Non-standard residues stand in square brackets, D forms with d. Residues, ends and D or L forms follow the SMILES beside them. d1Nal = N[C@H](Cc1cccc2ccccc12)C(=O)O; d2Nal = N[C@H](Cc1ccc2ccccc2c1)C(=O)O; Dmt = Cc1cc(O)cc(C)c1C[C@H](N)C(=O)O

What was measured:
[1] = target: T1, Delta-type opioid receptor (Homo sapiens, UniProt P41143); test: Agonist activity at human recombinant DOR expressed in CHO cells assessed as calcium mobilization by Fluo-4 AM based fluorescence analysis; format: functional, cell-based
T1 sequence (P41143 whole entry): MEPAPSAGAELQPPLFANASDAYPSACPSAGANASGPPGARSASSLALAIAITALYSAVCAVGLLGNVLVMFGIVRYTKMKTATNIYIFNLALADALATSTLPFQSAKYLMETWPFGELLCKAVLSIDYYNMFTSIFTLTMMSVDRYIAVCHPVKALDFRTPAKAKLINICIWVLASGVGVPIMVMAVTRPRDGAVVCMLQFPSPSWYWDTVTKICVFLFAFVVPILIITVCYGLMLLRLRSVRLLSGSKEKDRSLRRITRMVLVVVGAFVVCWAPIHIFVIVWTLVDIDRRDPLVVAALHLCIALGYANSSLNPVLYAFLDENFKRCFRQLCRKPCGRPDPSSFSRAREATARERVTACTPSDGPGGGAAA

[2] = Stability of compound in Wistar rat brain homogenate assessed as compound remaining after 90 mins by RP-HPLC analysis; format: ADME; conditions: read-out: Stability
How it was run: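 Peptide incubated with Wistar rat brain homogenate at 37°C, sampled at 0, 7.5, 15, 22.5, 30 and 90 min; remaining intact peptide quantified by RP-HPLC peak area %; value is amount left at 90 min.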

[3] = test system: Mus musculus; test: Antinociceptive activity in ip dosed BalbC albino mouse assessed as latency of jumping after 15 mins by hot-plate method; format: functional; conditions: for ED50: 0.25 h
[4] = target: T1, Delta-type opioid receptor; test: Agonist activity at human recombinant DOR expressed in CHO cells assessed as calcium mobilization by Fluo-4 AM based fluorescence analysis relative to DPDPE; format: functional, cell-based
How it was run: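 CHO cells stably co-expressing human recombinant DOR and chimeric Gαqi5 (G66D variant); intracellular calcium rise measured across concentration-response curves. Agonist potency as pEC50; efficacy as intrinsic activity α, ratio of ligand Emax to standard agonist (DPDPE) Emax. Mean ± SEM, at least 3 separate experiments in duplicate.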

[5] = test system: Mus musculus; test: Antinociceptive activity in icv dosed BalbC albino mouse assessed as latency of jumping after 10 mins by hot-plate method; format: functional
How it was run: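 Injection icv into left lateral ventricle (10 μL/animal) of hand-restrained mice; hot-plate test at 55 ± 0.5°C 10 min post-injection, jumping latency with 240 s cut-off. Response as %MPE = (t1 − t0)/(t2 − t0) × 100; ED50 by nonlinear regression; 7-10 animals per group.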

[6] = test system: Mus musculus; test: Antinociceptive activity in BalbC albino mouse assessed as latency of jumping at 3 mg/kg, ip after 30 to 60 mins by hot-plate method; format: functional, organism-based
How it was run: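 Time course after single ip dose of 3 mg/kg; hot-plate (55 ± 0.5°C) jump latency read at 15, 30, 45 and 60 min, 240 s cut-off. Expressed as %MPE from control, test and cut-off latencies; mean ± SEM, 7-10 mice per group, each tested once.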

[7] = target: Mu-type opioid receptor (Rattus norvegicus, UniProt P33535); test: Displacement of [3H]DAMGO from MOR in Wistar rat brain homogenates by liquid scintillation counting analysis; format: tissue-based
Sequence of Mu-type opioid receptor (Rattus norvegicus, UniProt P33535) (P33535 whole entry): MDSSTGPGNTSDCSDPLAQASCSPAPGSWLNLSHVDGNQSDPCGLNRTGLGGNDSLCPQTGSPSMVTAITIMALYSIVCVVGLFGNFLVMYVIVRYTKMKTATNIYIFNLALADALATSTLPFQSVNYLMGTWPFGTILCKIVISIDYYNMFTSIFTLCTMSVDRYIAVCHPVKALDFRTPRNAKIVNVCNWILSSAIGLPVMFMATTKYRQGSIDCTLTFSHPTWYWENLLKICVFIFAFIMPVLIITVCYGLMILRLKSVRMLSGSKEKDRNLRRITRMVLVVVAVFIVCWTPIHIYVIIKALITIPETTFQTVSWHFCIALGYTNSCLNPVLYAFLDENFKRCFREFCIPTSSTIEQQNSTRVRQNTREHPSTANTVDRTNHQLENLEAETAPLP
How it was run: (§1)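 Competition binding in brain membranes of adult male Wistar rats, [3H]DAMGO for MOR or [3H][Ile5,6]deltorphin-2 for DOR. IC50 from log dose-displacement curves, converted to Ki by Cheng-Prusoff. Mean ± SEM of three independent experiments in duplicate.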

[8] = target: Mu-type opioid receptor (Homo sapiens, UniProt P35372); test: Agonist activity at human recombinant MOR expressed in CHO cells assessed as calcium mobilization by Fluo-4 AM based fluorescence analysis; format: functional, cell-based
Sequence of Mu-type opioid receptor (Homo sapiens, UniProt P35372) (P35372 whole entry): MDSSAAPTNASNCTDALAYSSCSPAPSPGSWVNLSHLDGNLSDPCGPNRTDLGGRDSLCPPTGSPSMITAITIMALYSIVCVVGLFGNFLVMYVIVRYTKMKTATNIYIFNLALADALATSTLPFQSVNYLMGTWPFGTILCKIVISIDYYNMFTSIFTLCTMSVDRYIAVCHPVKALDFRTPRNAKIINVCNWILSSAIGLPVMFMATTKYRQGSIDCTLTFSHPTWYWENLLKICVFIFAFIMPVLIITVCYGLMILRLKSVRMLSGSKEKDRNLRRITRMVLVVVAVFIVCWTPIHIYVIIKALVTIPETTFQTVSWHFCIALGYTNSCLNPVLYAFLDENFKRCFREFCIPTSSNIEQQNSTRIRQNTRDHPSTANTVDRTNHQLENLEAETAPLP

[9] = target: Delta-type opioid receptor (Rattus norvegicus, UniProt P33533); test: Displacement of [3H][Ile5,6]deltorphin-2 from DOR in Wistar rat brain homogenates by liquid scintillation counting analysis; format: tissue-based; how it was run: as §1
Sequence of Delta-type opioid receptor (Rattus norvegicus, UniProt P33533) (P33533 whole entry): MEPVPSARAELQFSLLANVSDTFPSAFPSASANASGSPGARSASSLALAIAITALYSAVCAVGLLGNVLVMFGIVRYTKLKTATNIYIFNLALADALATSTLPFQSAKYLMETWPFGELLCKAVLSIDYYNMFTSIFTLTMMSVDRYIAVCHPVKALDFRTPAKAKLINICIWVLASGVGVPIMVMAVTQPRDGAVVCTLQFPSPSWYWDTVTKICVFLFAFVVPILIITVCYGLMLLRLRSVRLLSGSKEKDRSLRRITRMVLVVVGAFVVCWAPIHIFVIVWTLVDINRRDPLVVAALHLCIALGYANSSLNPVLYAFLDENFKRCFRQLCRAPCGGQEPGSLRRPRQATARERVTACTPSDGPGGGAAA

[10] = target: Kappa-type opioid receptor (Cavia porcellus, UniProt P41144); test: Displacement of [3H]nor-BNI from KOR in Dunkin Hartley guinea pig brain homogenates by liquid scintillation counting analysis; format: tissue-based
Sequence of Kappa-type opioid receptor (Cavia porcellus, UniProt P41144) (P41144 whole entry): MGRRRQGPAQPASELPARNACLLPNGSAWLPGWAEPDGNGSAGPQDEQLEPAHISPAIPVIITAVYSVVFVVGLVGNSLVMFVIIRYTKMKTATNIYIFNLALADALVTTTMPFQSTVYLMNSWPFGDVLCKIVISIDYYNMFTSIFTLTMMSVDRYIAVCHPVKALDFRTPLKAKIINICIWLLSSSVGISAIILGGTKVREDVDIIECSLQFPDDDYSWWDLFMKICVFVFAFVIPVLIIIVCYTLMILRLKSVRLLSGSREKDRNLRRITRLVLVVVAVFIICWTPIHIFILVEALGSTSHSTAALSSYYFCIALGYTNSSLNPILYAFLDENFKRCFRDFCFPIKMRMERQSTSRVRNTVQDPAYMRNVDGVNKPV

[11] = Retention time of compound by RP-HPLC analysis; format: physicochemical
[12] = test system: Mus musculus; test: Antinociceptive activity in BalbC albino mouse assessed as latency of jumping at 10 mg/kg, ip after 15 mins by hot-plate method; format: functional
[13] = test system: Mus musculus; test: Antinociceptive activity in BalbC albino mouse assessed as latency of jumping at 3 mg/kg, ip after 15 mins by hot-plate method; format: functional, organism-based
[14] = target: T2, Kappa-type opioid receptor (Homo sapiens, UniProt P41145); test: Agonist activity at human recombinant KOR expressed in CHO cells assessed as calcium mobilization by Fluo-4 AM based fluorescence analysis; format: functional, cell-based
T2 sequence (P41145 whole entry): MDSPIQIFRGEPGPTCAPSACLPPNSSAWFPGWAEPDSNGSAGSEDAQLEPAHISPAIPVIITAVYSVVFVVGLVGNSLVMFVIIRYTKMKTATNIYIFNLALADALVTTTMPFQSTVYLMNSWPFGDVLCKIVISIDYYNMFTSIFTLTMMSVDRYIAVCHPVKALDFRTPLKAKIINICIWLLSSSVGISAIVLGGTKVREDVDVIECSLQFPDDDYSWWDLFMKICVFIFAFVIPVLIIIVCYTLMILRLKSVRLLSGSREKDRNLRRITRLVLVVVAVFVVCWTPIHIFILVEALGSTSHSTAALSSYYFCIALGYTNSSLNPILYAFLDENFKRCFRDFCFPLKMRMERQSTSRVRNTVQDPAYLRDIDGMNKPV
How it was run: (§2)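 CHO cells stably co-expressing human recombinant KOR and C-terminally modified Gαqi5; calcium mobilization concentration-response curves. pEC50 from curve fitting with Hill coefficient; intrinsic activity α as ligand Emax over Emax of standard agonist dynorphin A. Mean ± SEM of at least 3 separate experiments, each in duplicate.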

[15] = target: T2, Kappa-type opioid receptor; test: Agonist activity at human recombinant KOR expressed in CHO cells assessed as calcium mobilization by Fluo-4 AM based fluorescence analysis relative to DynA; format: functional, cell-based; how it was run: as §2
[16] = target: T1, Delta-type opioid receptor; test: Agonist activity at human recombinant DOR expressed in CHO cells assessed as calcium mobilization up to 1 uM by Fluo-4 AM based fluorescence analysis; format: functional, cell-based

In the case of `Cc1cc(O)cc(C)c1C[C@H](N)C(=O)N[C@@H]1CCCCNC(=O)C[C@@H](C(N)=O)NC(=O)[C@@H](Cc2cccc3ccccc23)NC(=O)[C@H](Cc2ccccc2)NC1=O` (H-[Dmt][dK]F[d1Nal]D-NH2; lactam 2-5), the EC50 [1] is reported as 64.6 nM, the remaining at 1.5 h [2] is reported as 96% and the Activity [3] is reported as “Dose-dependent effect”. It also gave an ED50 [3] of 1.16 mg/kg, an Intrinsic activity [4] of 0.5 and an ED50 [5] of 0.06 µg. The Activity [6] was “inactive”, the Ki [7] was 0.25 nM and the EC50 [8] was 5.62 nM. The Ki [9] was 51.2 nM, the Ki [10] was 1.78 nM and the Retention_time [11] was 16.02 min. The Activity [12] was 82%, the Activity [13] was “Active” and the EC50 [14] was 41.7 nM. For the same compound, the Emax [15] was 79% and the Intrinsic activity [15] was 0.74.
Compound `CC[C@H](C)[C@H](NC(=O)[C@H](CCCNC(=N)N)NC(=O)[C@H](CCCNC(=N)N)NC(=O)[C@H](CC(C)C)NC(=O)[C@H](Cc1ccccc1)NC(=O)CNC(=O)CNC(=O)[C@@H](N)Cc1ccc(O)cc1)C(=O)N[C@@H](CCCNC(=N)N)C(=O)N1CCC[C@H]1C(=O)N[C@@H](CCCCN)C(=O)N[C@@H](CC(C)C)C(=O)N[C@@H](CCCCN)C(=O)O` [ANALOG OF DYNORPHIN A] has an Intrinsic activity [4] of 0.99.
Compound `Cc1cc(O)cc(C)c1C[C@H](N)C(=O)N[C@@H]1CCCCNC(=O)C[C@@H](C(N)=O)NC(=O)[C@H](Cc2ccccc2)NC(=O)[C@@H](Cc2cccc3ccccc23)NC1=O` has a remaining at 1.5 h [2] of 93.8%, an ED50 [5] of 0.714 µg and a Ki [7] of 69.2 nM. For the same compound, the EC50 [8] was 20 nM, the pEC50 [16] was “inactive” and the Ki [9] was 9170 nM. It also gave a Ki [10] of 56.6 nM, a Retention_time [11] of 16.21 min and an Activity [12] of 17%. It also gave an EC50 [14] of 1290 nM and an Intrinsic activity [15] of 0.43.
Work on `NC(=O)[C@H](Cc1ccccc1)NC(=O)[C@H](Cc1ccccc1)NC(=O)[C@@H]1CCCN1C(=O)[C@@H](N)Cc1ccc(O)cc1` [ENDOMORPHIN 2] yielded a remaining at 1.5 h [2] of 0.61%, an ED50 [5] of 1.82 µg and a Retention_time [11] of 17.25 min.
For `NC(=O)[C@@H]1CC(=O)NCCCC[C@@H](NC(=O)[C@@H](N)Cc2ccc(O)cc2)C(=O)N[C@@H](Cc2ccccc2)C(=O)N[C@@H](Cc2ccccc2)C(=O)N1` (H-Y[dK]FFD-NH2; lactam 2-5), the remaining at 1.5 h [2] was 96%, the Activity [3] was “Dose-dependent effect” and the ED50 [3] was < 0.01 mg/kg. The ED50 [5] was 0.05 µg, the Activity [6] was “inactive” and the Ki [7] was 0.35 nM. It also gave an EC50 [8] of 2.04 nM, a Ki [9] of 171 nM and a Ki [10] of 1.12 nM. The Retention_time [11] was 20.5 min, the Activity [12] was 88% and the Activity [13] was “Active”. It also gave an EC50 [14] of 6.61 nM, an Emax [15] of 106% and an Intrinsic activity [15] of 1.
In the case of `Cc1cc(O)cc(C)c1C[C@H](N)C(=O)N[C@@H]1CCCCNC(=O)C[C@@H](C(N)=O)NC(=O)[C@@H](Cc2ccc3ccccc3c2)NC(=O)[C@H](Cc2ccccc2)NC1=O` (H-[Dmt][dK]F[d2Nal]D-NH2; lactam 2-5), the EC50 [1] is reported as 53.7 nM, the remaining at 1.5 h [2] is reported as 95.6% and the Activity [3] is reported as “Dose-dependent effect”. For the same compound, the ED50 [3] was 3.24 mg/kg, the Intrinsic activity [4] was 0.31 and the ED50 [5] was 0.08 µg. The Activity [6] was “inactive”, the Ki [7] was 0.44 nM and the EC50 [8] was 3.63 nM. For the same compound, the Ki [9] was 110 nM, the Ki [10] was 1.02 nM and the Retention_time [11] was 16.1 min. The Activity [12] was 55%, the Activity [13] was “Active” and the EC50 [14] was 102 nM. The Intrinsic activity [15] was 0.44.
In the case of `Cc1cc(O)cc(C)c1C[C@H](N)C(=O)N[C@@H]1CCCCNC(=O)C[C@@H](C(N)=O)NC(=O)[C@H](Cc2ccccc2)NC(=O)[C@@H](Cc2ccc3ccccc3c2)NC1=O`, the remaining at 1.5 h [2] is reported as 85.4%, the ED50 [5] is reported as 0.533 µg and the Ki [7] is reported as 16.8 nM. The EC50 [8] was 11.5 nM, the pEC50 [16] was “inactive” and the Ki [9] was 4250 nM. For the same compound, the Ki [10] was 751 nM, the Retention_time [11] was 16.38 min and the Activity [12] was 24%. It also gave an EC50 [14] of 1700 nM and an Intrinsic activity [15] of 0.31.
